Data: ChEMBL document CHEMBL4145471, “New 1,5 and 2,5-disubstituted tetrazoles-dependent activity towards surface barrier of Candida albicans” (Eur J Med Chem, 2018)

Tests used:
[1] = test system: Candida albicans; assay: Antifungal activity against Candida albicans ATCC 90028 assessed as inhibition of metabolic activity at 1.25 ug/ml after 48 hrs in presence of 40 ug/ml fluconazol by XTT assay relative to control; type: functional; conditions: values are per cent of control
In short: (§1)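 Checkerboard against strain ATCC 90028, inoculum per M27-A3: fluconazole 80-1.25 µg/mL on one axis, tetrazole 80-1.25 µg/mL on the other. Plates at 35°C for 48 h, then XTT metabolic reduction read at 475 nm (660 nm reference). Activity is the drop in mean absorbance against untreated growth control. FICs and their summed FIC index are taken at 50% reduction in metabolic activity.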

[2] = test system: Candida albicans; assay: Antifungal activity against Candida albicans ATCC 90028 at 8 ug/ml after 18 hrs relative to control; type: functional
In short: (§2)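 Planktonic broth microdilution per M27-A3 in MOPS-buffered RPMI 1640 (pH 7.0), final inoculum 1.8×10^3 cells/mL, compounds 0.0313–16 µg/mL from 1600 µg/mL stocks in ethanol or DMSO. Incubated at 35°C without agitation; OD405 read at 18 and 48 h. % inhibition was derived from test, sterility (no inoculum) and solvent growth-control wells. Amphotericin B at 0.5 µg/mL served as the 100% control.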

[3] = test system: Caco-2; assay: Cytotoxicity against human Caco2 cells assessed as reduction in cell viability at 256 ug/ml after 18 hrs by XTT assay ralative to control; type: cell-based; conditions: caco-2, 18 h
In short: (§3)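 Caco-2 cells were exposed to compound at 256, 16 or 0.0313 µg/mL for 18 h, then given XTT reagent for 4–6 h. Absorbance was read at 475 nm with a 660 nm reference, and viability and toxicity were expressed as %. CC50 was taken as the concentration giving 50% viability loss. Means ± SD of three independent experiments, samples in duplicate.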

[4] = test system: Candida albicans; assay: Synergistic antifungal activity against Candida albicans ATCC 90028 at 80 ug/ml after 48 hrs in presence of 2.5 ug/ml fluconazol by checkerboard assay relative to control; type: functional
In short: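 Checkerboard microdilution (M27-A3) on C. albicans ATCC 90028 in RPMI 1640: fluconazole (80-1.25 µg/mL) crossed with tetrazole (80-1.25 µg/mL final), incubated at 35°C for 48 h. Growth by OD405 at 18 and 48 h, endpoint taken as 100% inhibition. FIC index = sum of the two agents' FICs; <1 synergism, >1 antagonism.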

[5] = test system: Candida albicans; assay: Antifungal activity against Candida albicans ATCC 90028 assessed as inhibition of metabolic activity at 2.5 ug/ml after 48 hrs in presence of 10 ug/ml fluconazol by XTT assay relative to control; type: functional; conditions: values are per cent of control
In short: (§4)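 C. albicans ATCC 90028 in checkerboard: fluconazole serial dilutions (80-1.25 µg/mL) crossed with tetrazole (80-1.25 µg/mL final), M27-A3 inoculum in RPMI 1640, 35°C for 48 h. Metabolic activity measured by XTT reduction, read at 475 nm (660 nm reference). Activity expressed relative to untreated growth control absorbance.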

[6] = test system: Candida albicans; assay: Antifungal activity against Candida albicans ATCC 90028 at 1 ug/ml after 18 hrs relative to control; type: functional; in short: as §2
[7] = test system: Candida albicans; assay: Synergistic antifungal activity against Candida albicans ATCC 90028 at 40 ug/ml after 48 hrs in presence of 10 ug/ml fluconazol by checkerboard assay relative to control; type: functional
In short: (§5)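 Checkerboard in C. albicans ATCC 90028, inoculum prepared per CLSI M27-A3 in RPMI. Fluconazole serially diluted 80-1.25 µg/mL across the plate against the partner compound at 80-1.25 µg/mL final. Incubated 48 h at 35°C. Metabolic activity read by XTT reduction at 475 nm (660 nm reference), given as % of the untreated growth control.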

[8] = test system: Candida albicans; assay: Antifungal activity against Candida albicans ATCC 90028 assessed as metabolic activity at 20 ug/ml after 48 hrs in presence of 10 ug/ml fluconazol by XTT assay relative to control
[9] = test system: Caco-2; assay: Cytotoxicity against human Caco2 cells assessed as reduction in cell viability at 0.0313 ug/ml after 18 hrs by XTT assay ralative to control; type: cell-based; conditions: caco-2, 18 h; in short: as §3
[10] = test system: Candida albicans; assay: Antifungal activity against Candida albicans ATCC 90028 at 16 ug/ml after 18 hrs relative to control; type: functional; in short: as §2
[11] = test system: Candida albicans; assay: Synergistic antifungal activity against Candida albicans ATCC 90028 at 40 ug/ml after 48 hrs in presence of 40 ug/ml fluconazol by checkerboard assay relative to control; type: functional; conditions: ATCC 90028, 48 h, read-out: GI; in short: as §5
[12] = test system: Candida albicans; assay: Synergistic antifungal activity against Candida albicans ATCC 90028 at 20 ug/ml after 48 hrs in presence of 20 ug/ml fluconazol by checkerboard assay relative to control; type: functional; conditions: ATCC 90028, 48 h, read-out: GI; in short: as §5
[13] = test system: Candida albicans; assay: Antifungal activity against Candida albicans ATCC 90028 assessed as metabolic activity at 80 ug/ml after 48 hrs in presence of 1.25 ug/ml fluconazol by XTT assay relative to control
[14] = test system: Candida albicans; assay: Antifungal activity against Candida albicans ATCC 90028 assessed as inhibition of metabolic activity at 5 ug/ml after 48 hrs in presence of 40 ug/ml fluconazol by XTT assay relative to control; type: functional; conditions: values are per cent of control; in short: as §1
[15] = test system: Candida albicans; assay: Antifungal activity against Candida albicans ATCC 90028 assessed as inhibition of metabolic activity at 2.5 ug/ml after 48 hrs in presence of 80 ug/ml fluconazol by XTT assay relative to control; type: functional; conditions: values are per cent of control; in short: as §4
[16] = test system: Candida albicans; assay: Synergistic antifungal activity against Candida albicans ATCC 90028 at 40 ug/ml after 48 hrs in presence of 20 ug/ml fluconazol by checkerboard assay relative to control; type: functional; in short: as §5
[17] = test system: Candida albicans; assay: Antifungal activity against Candida albicans ATCC 90028 assessed as inhibition of metabolic activity at 2.5 ug/ml after 48 hrs in presence of 20 ug/ml fluconazol by XTT assay relative to control; type: functional; conditions: values are per cent of control; in short: as §4
[18] = test system: Candida albicans; assay: Synergistic antifungal activity against Candida albicans ATCC 90028 at 1.25 ug/ml after 48 hrs in presence of 40 ug/ml fluconazol by checkerboard assay relative to control; type: functional
In short: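 Checkerboard per M27-A3 against ATCC 90028: fluconazole at 80–1.25 µg/mL horizontally and partner compound at 80–1.25 µg/mL vertically, 100 µL yeast inoculum per well, 35°C for 48 h. After 48 h, metabolic activity was measured by XTT reduction at 475 nm (660 nm reference) relative to untreated growth control. FIC index is the sum of the FICs; <1 was defined as synergism and >1 as antagonism.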

[19] = test system: Candida albicans; assay: Antifungal activity against Candida albicans ATCC 90028 assessed as metabolic activity at 40 ug/ml after 48 hrs in presence of 2.5 ug/ml fluconazol by XTT assay relative to control
[20] = test system: Candida albicans; assay: Antifungal activity against Candida albicans ATCC 90028 at 0.0313 ug/ml after 18 hrs relative to control; type: functional

## CCOC(=O)CCn1nnc(-c2ccccc2)n1
[1]
  residual activity: 86.85%
[2]
  Activity: 99.01%
[3]
  Activity: 45.49%
[4]
  growth inhibition (GI): 99.77%
[5]
  residual activity: 71.01%
[6]
  Activity: 85.06%
[7]
  growth inhibition (GI): 99.53%
[8]
  Metabolic activity: 59.93%
[9]
  Activity: 0%
[10]
  Activity: 99.95%
[11]
  inhibition of growth at 40 µg/mL: 99.5%
[12]
  inhibition of growth at 20 µg/mL: 99.5%
[13]
  Metabolic activity: 41.98%
[14]
  residual activity: 94.92%
[15]
  residual activity: 72.63%
[16]
  growth inhibition (GI): 99.54%
[17]
  residual activity: 67.39%
[18]
  growth inhibition (GI): 99.46%
[19]
  Metabolic activity: 61.61%
[20]
  Activity: 99.34%

## ClCCCn1nnnc1-c1ccccc1Cl
[1]
  residual activity: 81.57%
[2]
  Activity: 99.44%
[3]
  Activity: 63.27%
[4]
  growth inhibition (GI): 99.67%
[5]
  residual activity: 64.55%
[6]
  Activity: 93.49%
[7]
  growth inhibition (GI): 99.59%
[8]
  Metabolic activity: 68.01%
[9]
  Activity: 0%
[10]
  Activity: 99.62%
[11]
  inhibition of growth at 40 µg/mL: 99.4%
[12]
  inhibition of growth at 20 µg/mL: 99.7%
[13]
  Metabolic activity: 2.6%
[14]
  residual activity: 86.34%
[15]
  residual activity: 80.42%
[16]
  growth inhibition (GI): 99.53%
[17]
  residual activity: 68.53%
[18]
  growth inhibition (GI): 99.16%
[19]
  Metabolic activity: 75.66%
[20]
  Activity: 99.51%

## Cc1ccc(-c2nnn(CCCN3CCOCC3)n2)cc1
[1]
  residual activity: 100%
[2]
  Activity: 99.97%
[3]
  Activity: 13.04%
[4]
  growth inhibition (GI): 99.54%
[5]
  residual activity: 85.87%
[6]
  Activity: 57.6%
[7]
  growth inhibition (GI): 99.69%
[8]
  Metabolic activity: 46.94%
[9]
  Activity: 18.76%
[10]
  Activity: 99.87%
[11]
  inhibition of growth at 40 µg/mL: 99.5%
[12]
  inhibition of growth at 20 µg/mL: 99.1%
[13]
  Metabolic activity: 100%
[14]
  residual activity: 100%
[15]
  residual activity: 84.01%
[16]
  growth inhibition (GI): 99.55%
[17]
  residual activity: 86.25%
[18]
  growth inhibition (GI): 99.36%
[19]
  Metabolic activity: 26.03%
[20]
  Activity: 99.87%
